Reference: ChEMBL document CHEMBL1138494, “Human glucagon receptor antagonists with thiazole cores. A novel series with superior pharmacokinetic properties” (J Med Chem, 2009)

Columns and labels:
[1] = organism: Homo sapiens; experiment: Selectivity ratio of IC50 for human recombinant glucagon receptor to IC50 for human recombinant GIPR
Procedure, shortened: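 Competition binding of compounds to recombinant human glucagon and GIP receptors on BHK cell membranes, run in parallel as a scintillation proximity assay and, for selected compounds, as a membrane filtration assay.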

[2] = Tmax in fasted Sprague-Dawley rat at 1.9 mg/kg, iv and 3.9 mg/kg, po by HTLC-MS/MS analysis; assay type: ADME, organism-based; details: in vivo
Procedure, shortened: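 Plasma concentration–time profiles were recorded after separate intravenous and peroral dosing at the per-compound doses listed. T_max is reported in min alongside C_max (ng/mL), intravenous half-life and clearance ((mL/min)/kg).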

[3] = target: T1, Gastric inhibitory polypeptide receptor (Homo sapiens, UniProt P48546); experiment: Displacement of [125I]porcine GIP from human recombinant GIPR receptor expressed in BHK cells by scintillation proximity assay; assay type: cell-based
T1 sequence (P48546 whole entry): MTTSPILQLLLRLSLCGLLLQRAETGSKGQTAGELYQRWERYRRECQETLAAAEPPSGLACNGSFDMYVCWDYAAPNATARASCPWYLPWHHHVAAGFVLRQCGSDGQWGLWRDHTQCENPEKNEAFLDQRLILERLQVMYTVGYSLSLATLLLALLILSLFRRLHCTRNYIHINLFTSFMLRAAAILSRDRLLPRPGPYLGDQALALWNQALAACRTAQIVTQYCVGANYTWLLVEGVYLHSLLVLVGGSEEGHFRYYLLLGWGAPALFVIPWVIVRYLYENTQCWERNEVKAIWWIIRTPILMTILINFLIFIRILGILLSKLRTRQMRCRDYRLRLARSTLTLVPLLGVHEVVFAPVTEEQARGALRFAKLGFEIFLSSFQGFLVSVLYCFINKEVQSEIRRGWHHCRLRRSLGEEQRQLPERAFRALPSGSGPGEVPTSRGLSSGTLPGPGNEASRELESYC

[4] = Cmax in fasted Sprague-Dawley rat at 1.9 mg/kg, iv and 3.9 mg/kg, po by HTLC-MS/MS analysis; assay type: ADME, organism-based; details: in vivo
Procedure, shortened: (§1)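 Rats were dosed intravenously and perorally in separate arms, and plasma concentration-time profiles were obtained. Half-life was taken from the iv arm. Clearance, oral bioavailability, Cmax and Tmax were derived from the profiles.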

[5] = Clearance in fasted Sprague-Dawley rat at 1.9 mg/kg, iv and 3.9 mg/kg, po by HTLC-MS/MS analysis; assay type: ADME, organism-based; details: in vivo; procedure, shortened: as §1
[6] = Oral bioavailability in fasted Sprague-Dawley rat at 3.9 mg/kg by HTLC-MS/MS analysis; assay type: ADME, organism-based; details: in vivo
Procedure, shortened: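 Separate intravenous and peroral dosing arms per compound, with plasma concentration followed against time. Oral bioavailability (F_po) is reported per compound together with the intravenous half-life and clearance. The dose used for each arm is listed per compound.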

[7] = organism: Homo sapiens; experiment: Selectivity for human recombinant glucagon receptor over human GLP1R
[8] = target: Glucagon receptor (Homo sapiens, UniProt P47871); experiment: Displacement of [125I]porcine glucagon from human recombinant glucagon receptor expressed in BHK cells by scintillation proximity assay; assay type: cell-based
Sequence of Glucagon receptor (P47871 whole entry): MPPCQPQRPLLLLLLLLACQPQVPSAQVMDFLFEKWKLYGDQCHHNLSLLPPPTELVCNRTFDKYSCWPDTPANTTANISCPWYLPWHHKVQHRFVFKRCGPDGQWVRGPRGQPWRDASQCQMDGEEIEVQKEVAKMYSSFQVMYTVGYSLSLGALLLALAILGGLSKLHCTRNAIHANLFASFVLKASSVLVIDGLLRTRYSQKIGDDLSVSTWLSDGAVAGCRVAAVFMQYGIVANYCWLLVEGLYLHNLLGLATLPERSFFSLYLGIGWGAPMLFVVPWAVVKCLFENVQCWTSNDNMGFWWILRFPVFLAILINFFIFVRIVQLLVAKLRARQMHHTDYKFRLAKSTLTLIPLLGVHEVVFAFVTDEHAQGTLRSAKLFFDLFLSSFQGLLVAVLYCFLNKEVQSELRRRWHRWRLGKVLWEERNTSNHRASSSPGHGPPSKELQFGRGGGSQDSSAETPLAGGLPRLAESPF

[9] = Half life in fasted Sprague-Dawley rat plasma at 1.9 mg/kg, iv by HTLC-MS/MS analysis; assay type: ADME, organism-based; design: dose 1.9 mg/kg, route intravenous; procedure, shortened: as §1

fold change (FC) [1]: 5
Tmax [2]: 30 min
IC50 [3]: 368 nM
Cmax [4]: 36 ng/mL
clearance [5]: 44 mL/min/kg
bioavailability [6]: 3%
fold change (FC) [7]: > 50
IC50 [8]: 48 nM
half-life [9]: 35 min
Compound: O=C(O)CCNC(=O)c1ccc(CN(c2ccc(C3=CCCCC3)cc2)c2nc(-c3ccc(C(F)(F)F)cc3)cs2)cc1
